Test [1] addresses T1, 5'-nucleotidase (Rattus norvegicus) (UniProt P21588).
T1 sequence (whole entry): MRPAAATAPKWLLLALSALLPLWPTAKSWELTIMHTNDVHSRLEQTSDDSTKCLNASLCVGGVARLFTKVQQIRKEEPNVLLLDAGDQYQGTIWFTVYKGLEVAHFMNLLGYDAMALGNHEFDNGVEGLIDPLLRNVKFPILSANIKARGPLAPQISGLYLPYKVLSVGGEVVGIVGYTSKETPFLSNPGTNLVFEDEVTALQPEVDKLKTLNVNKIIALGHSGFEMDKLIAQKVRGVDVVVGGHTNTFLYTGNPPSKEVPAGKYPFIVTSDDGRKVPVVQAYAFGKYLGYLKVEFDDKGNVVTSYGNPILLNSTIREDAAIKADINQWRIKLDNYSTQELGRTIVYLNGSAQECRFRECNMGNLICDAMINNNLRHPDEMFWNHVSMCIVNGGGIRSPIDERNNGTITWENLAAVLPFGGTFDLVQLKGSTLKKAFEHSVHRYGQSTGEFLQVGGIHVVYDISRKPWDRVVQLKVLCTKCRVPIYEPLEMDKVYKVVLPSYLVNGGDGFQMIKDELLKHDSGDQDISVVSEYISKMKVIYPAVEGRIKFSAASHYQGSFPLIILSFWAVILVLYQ
Kind of test: Inhibition of rat ecto-5'-nucleotidase expressed in Sf9 cells at 1 mM by capillary electrophoresis method. The procedure, abridged:
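Test agent at 1 mM with 500 μM AMP in 10 mM Hepes pH 7.4, 2 mM MgCl2, 1 mM CaCl2. Incubated 15 min at 37 °C, stopped at 99 °C for 10 min. Adenosine quantified by capillary electrophoresis, UV peak area at 260 nm.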

Test [2] concerns the target T2, 5'-nucleotidase (Rattus norvegicus, UniProt P21588).
T2 sequence (P21588 whole entry): T1 sequence (whole entry)
Kind of test: Inhibition of rat ecto-5'-nucleotidase expressed in Sf9 cells by capillary electrophoresis method. In outline: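 Rat eN, GST-fused, made in Sf9 cells and purified on GSH-agarose. 500 μM AMP in Hepes pH 7.4 with Mg2+/Ca2+, 37 °C for 15 min. Adenosine measured by capillary electrophoresis at 260 nm. Inhibitor at 6-8 concentrations spanning about 3 log units. […] Three experiments, each in duplicate.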

The target of test [3] is P2Y purinoceptor 4 (Homo sapiens, UniProt P51582). Kind of test: Antagonist activity at human P2Y4 receptor expressed in astrocytoma cells assessed as inhibition of intracellular calcium mobilization. Format: functional, cell-based. The procedure, abridged:
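Astrocytoma cells stably expressing the receptor, loaded with Fura-2 AM. Cells preincubated with test agent for at least 20 min, then challenged with 1 μM UTP (P2Y2), 3 μM UTP (P2Y4) or 3 μM UDP (P2Y6). Ca2+ fluorescence read at ex 320/em 520 nm. Full curves (7-8 concentrations over 3 log units) run when inhibition exceeded 40% at 10 μM. Three experiments, each in triplicate.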
(In general: A change in cytosolic calcium serves as a functional read-out for many receptors and channels.)

Chain of P2Y purinoceptor 4 (P51582 whole entry): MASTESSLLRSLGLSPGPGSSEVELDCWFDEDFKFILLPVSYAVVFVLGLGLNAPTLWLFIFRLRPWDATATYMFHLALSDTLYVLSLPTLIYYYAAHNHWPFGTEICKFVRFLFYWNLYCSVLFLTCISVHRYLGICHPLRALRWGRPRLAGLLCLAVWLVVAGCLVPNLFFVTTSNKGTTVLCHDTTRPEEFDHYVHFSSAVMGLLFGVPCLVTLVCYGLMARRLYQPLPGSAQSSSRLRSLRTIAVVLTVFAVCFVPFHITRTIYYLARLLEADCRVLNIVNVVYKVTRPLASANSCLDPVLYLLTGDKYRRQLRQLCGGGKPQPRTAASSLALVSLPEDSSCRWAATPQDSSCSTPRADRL

Take `Nc1c(S(=O)(=O)O)cc(Nc2ccc(C(=O)O)cc2)c2c1C(=O)c1ccccc1C2=O`: the inhibition in test [1] turned out to be 34%.

As to `Nc1c(S(=O)(=O)O)cc(Nc2ccc(Nc3ccccc3)cc2)c2c1C(=O)c1ccccc1C2=O`, in test [1], the inhibition is 37%.

Take `Nc1c(S(=O)(=O)O)cc(Nc2cc(F)ccc2C(=O)O)c2c1C(=O)c1ccccc1C2=O`: the inhibition in test [1] worked out at 60%.

The compound `Nc1c(S(=O)(=O)O)cc(Nc2ccccc2C(=O)O)c2c1C(=O)c1ccccc1C2=O` showed a Ki in test [2] of 6.53 µM.

Take `Nc1c(S(=O)(=O)O)cc(Nc2ccc3cc(C(=O)O)ccc3c2)c2c1C(=O)c1ccccc1C2=O`: the affinity in test [2] corresponds to a Ki of 3.43 µM.

Compound `COc1ccc(CCNc2cc(S(=O)(=O)O)c(N)c3c2C(=O)c2ccccc2C3=O)cc1OC` registered an inhibition in test [1] of 44%.

`Cc1ccc(Nc2cc(S(=O)(=O)O)c(N)c3c2C(=O)c2ccccc2C3=O)c(C)c1` gave an inhibition in test [1] of 47%.

`Cc1cc(Nc2ccccc2)c2c(c1N)C(=O)c1ccccc1C2=O` came in with an inhibition in test [1] of 4%.

In the case of `Nc1c(S(=O)(=O)O)cc(Nc2cc3ccccc3c3ccccc23)c2c1C(=O)c1ccccc1C2=O`, the inhibition in test [1] was determined as 58%.

Regarding `Cc1cccc(Nc2cc(S(=O)(=O)O)c(N)c3c2C(=O)c2ccccc2C3=O)c1`, the affinity in test [2] corresponds to a Ki of 12.3 µM.

With `Nc1c(S(=O)(=O)O)cc(Nc2ccc(Cl)cc2C(=O)O)c2c1C(=O)c1ccccc1C2=O`, in test [1], the inhibition was 52%.

Consider `Nc1c(S(=O)(=O)O)cc(Nc2ccc(Nc3nc(Cl)nc(Nc4cccc(S(=O)(=O)O)c4)n3)c(S(=O)(=O)O)c2)c2c1C(=O)c1ccccc1C2=O` [RB 2], for which, in test [3], the IC50 is 9.79 µM. The Ki in test [2] came to 3.07 µM.

With `Nc1c(S(=O)(=O)O)cc(Nc2cccc(C(=O)O)c2)c2c1C(=O)c1ccccc1C2=O`, in test [1], the inhibition came to 26%.

On to `Nc1cc(Nc2cc(S(=O)(=O)O)c(N)c3c2C(=O)c2ccccc2C3=O)cc(C(=O)O)c1`, for which the inhibition in test [1] was found to be 44%.

`Nc1c(S(=O)(=O)O)cc(NC2CCCCC2)c2c1C(=O)c1ccccc1C2=O`: in test [2], the affinity corresponds to a Ki of 1.66 µM.

Consider `Nc1c(S(=O)(=O)O)cc(Nc2cccc3cc4ccccc4cc23)c2c1C(=O)c1ccccc1C2=O`, for which, in test [2], the Ki turned out to be 2.93 µM.

In turn, `Cc1ccc(Nc2cc(S(=O)(=O)O)c(N)c3c2C(=O)c2ccccc2C3=O)cc1` returned an inhibitory constant (Ki) in test [2] of 360 µM. This Ki is about 120-fold higher than that of the compound before.

Consider `Nc1ccc(Nc2cc(S(=O)(=O)O)c(N)c3c2C(=O)c2ccccc2C3=O)cc1S(=O)(=O)O`, for which the Ki in test [2] stood at 10 µM.

In turn, `Nc1c(S(=O)(=O)O)cc(Nc2ccc(F)cc2)c2c1C(=O)c1ccccc1C2=O` yielded an inhibitory constant (Ki) in test [2] of 5.67 µM.

For `Nc1c(S(=O)(=O)O)cc(Nc2ccc3ccccc3c2)c2c1C(=O)c1ccccc1C2=O`, the Ki in test [2] came out at 1.47 µM.

In test [1], `Nc1c(S(=O)(=O)O)cc(NCc2ccccc2)c2c1C(=O)c1ccccc1C2=O` displayed an inhibition of 43%.

With `Nc1c(S(=O)(=O)O)cc(Nc2ccc(Cl)cc2)c2c1C(=O)c1ccccc1C2=O`, the Ki in test [2] worked out at 4.81 µM.

Compound `Nc1c(S(=O)(=O)O)cc(Nc2ccc(Br)cc2)c2c1C(=O)c1ccccc1C2=O` showed a Ki in test [2] of 11.3 µM. This Ki lies about 2.3-fold higher than the previous one.

As for `Nc1ccc(Nc2cc(S(=O)(=O)O)c(N)c3c2C(=O)c2ccccc2C3=O)cc1`, the affinity in test [2] corresponds to a Ki of 0.297 µM.

In turn, `Cc1ccccc1Nc1cc(S(=O)(=O)O)c(N)c2c1C(=O)c1ccccc1C2=O` displayed an inhibition in test [1] of 33%.

Turning to `CCOc1ccccc1Nc1cc(S(=O)(=O)O)c(N)c2c1C(=O)c1ccccc1C2=O`, the inhibition in test [1] amounted to 56%.

Consider `Nc1c(S(=O)(=O)O)cc(Nc2cccc3ccc(S(=O)(=O)O)cc23)c2c1C(=O)c1ccccc1C2=O`, for which the inhibition in test [1] stood at 0%.

`Nc1c(S(=O)(=O)O)cc(Nc2cccc3c(S(=O)(=O)O)cccc23)c2c1C(=O)c1ccccc1C2=O`: the Ki in test [2] was found to be 11.7 µM. This counts as double-digit micromolar.

As for `Cc1ccc(C)c(Nc2cc(S(=O)(=O)O)c(N)c3c2C(=O)c2ccccc2C3=O)c1`, in test [1], the inhibition turned out to be 26%.

The compound `Cc1cccc(Nc2cc(S(=O)(=O)O)c(N)c3c2C(=O)c2ccccc2C3=O)c1C` yielded an inhibition in test [1] of 39%.

Compound `COc1ccccc1Nc1cc(S(=O)(=O)O)c(N)c2c1C(=O)c1ccccc1C2=O` had an inhibition in test [1] of 9%.

In the case of `Nc1c(S(=O)(=O)O)cc(NC2CCCC2)c2c1C(=O)c1ccccc1C2=O`, in test [1], the inhibition was 51%.

`Nc1cccc(Nc2cc(S(=O)(=O)O)c(N)c3c2C(=O)c2ccccc2C3=O)c1` yielded an inhibition in test [1] of 31%.

`Nc1c(S(=O)(=O)O)cc(Nc2ccccc2S(=O)(=O)O)c2c1C(=O)c1ccccc1C2=O` had an inhibition in test [1] of 14%.

Regarding `Nc1c(S(=O)(=O)O)cc(Nc2ccc(S(=O)(=O)O)cc2)c2c1C(=O)c1ccccc1C2=O`, the affinity in test [2] corresponds to a Ki of 3.43 µM. This lies in the single-digit micromolar range.

In turn, `Nc1c(S(=O)(=O)O)cc(NCCc2ccccc2)c2c1C(=O)c1ccccc1C2=O` registered an inhibition in test [1] of 53%.

`Nc1c(S(=O)(=O)O)cc(Nc2ccc(Oc3ccccc3)cc2)c2c1C(=O)c1ccccc1C2=O` gave an inhibition constant (Ki) in test [2] of 1.51 µM. This lies in the single-digit micromolar range.

As for `Nc1ccccc1Nc1cc(S(=O)(=O)O)c(N)c2c1C(=O)c1ccccc1C2=O`, the inhibition in test [1] came to 47%. In test [2], this compound showed a Ki of 47 µM.

Compound `Cc1ccc2ccccc2c1Nc1cc(S(=O)(=O)O)c(N)c2c1C(=O)c1ccccc1C2=O` displayed an inhibitory constant (Ki) in test [2] of 2.74 µM.

Compound `Nc1c(S(=O)(=O)O)cc(Nc2ccc(Br)cc2C(=O)O)c2c1C(=O)c1ccccc1C2=O` came in with an inhibition in test [1] of 56%.

Take `Nc1c(S(=O)(=O)O)cc(NCCc2ccc(Cl)cc2)c2c1C(=O)c1ccccc1C2=O`: the inhibition in test [1] was 62%.

In test [2], `Nc1c(S(=O)(=O)O)cc(Nc2cccc3cccc(S(=O)(=O)O)c23)c2c1C(=O)c1ccccc1C2=O` returned a Ki of 6.05 µM.

In turn, `Cc1cc(C)c(Nc2cc(S(=O)(=O)O)c(N)c3c2C(=O)c2ccccc2C3=O)c(C)c1N` showed a Ki in test [2] of 36 µM.

Consider `CC(C)Nc1cc(S(=O)(=O)O)c(N)c2c1C(=O)c1ccccc1C2=O`, for which the inhibition in test [1] came out at 15%.

Regarding `Nc1c(S(=O)(=O)O)cc(Nc2cc(Cl)ccc2C(=O)O)c2c1C(=O)c1ccccc1C2=O`, the inhibition in test [1] is 27%.

On to `CCOc1ccc(Nc2cc(S(=O)(=O)O)c(N)c3c2C(=O)c2ccccc2C3=O)cc1`, for which the inhibition in test [1] was 31%.

Compound `CCOP(=O)(Cc1ccc(Nc2cc(S(=O)(=O)O)c(N)c3c2C(=O)c2ccccc2C3=O)cc1)OCC` yielded an inhibition in test [1] of 28%.

`Nc1c(S(=O)(=O)O)cc(Nc2ccccc2O)c2c1C(=O)c1ccccc1C2=O` came in with a Ki in test [2] of 1.84 µM.

`Nc1c(S(=O)(=O)O)cc(Nc2cccc3cc(S(=O)(=O)O)ccc23)c2c1C(=O)c1ccccc1C2=O`: the Ki in test [2] came out at 15.3 µM.

Take `Nc1c(S(=O)(=O)O)cc(Nc2ccc(CC(=O)O)cc2)c2c1C(=O)c1ccccc1C2=O`: in test [1], the inhibition turned out to be 26%.

For `Nc1cc(Nc2cc(S(=O)(=O)O)c(N)c3c2C(=O)c2ccccc2C3=O)ccc1S(=O)(=O)O`, the Ki in test [2] is 25.2 µM.

In turn, `Nc1ncnc2c1ncn2[C@H]1O[C@@H](COP(=O)(O)CP(=O)(O)O)[C@H](O)[C@@H]1O` showed a Ki in test [2] of 0.00087 µM.

In general, inhibition refers to the share of the control response that was lost under treatment. Higher therefore signals a response far below the control. Broadly, the Ki is a dissociation constant, usually derived from enzyme kinetics or from competition with a known ligand. A low value points to higher affinity. Broadly, the IC50 is the concentration that gives 50% inhibition.
